TMEM16A inh: TMEM16A chloride channel inhibitors, primary screen, cell-based, HTS. Anoctamin-1 (Mus musculus), Q8BHY3. normalized B-score (activity score, 25-100; higher = stronger inhibition) at 10 µM. HEK293 TMEM16A/YFP iodide influx fluorescence, ionomycin. actives 1.2% (n = 310,000);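 active means ratio plate-corrected score three or more library SD toward inhibition, starting fluorescence score within five deviations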;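 further: score derived from kinetic fluorescence span divided by baseline fluorescence per well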
TMEM16A act: TMEM16A chloride channel activators or potentiators, primary screen, cell-based, HTS. HEK293 TMEM16A/YFP-H148Q/I152L, iodide quench fluorescence; active compounds read low. Anoctamin-1 (Mus musculus), Q8BHY3. B-score at 10 µM. AID 623877, 2012. actives 0.3% (n = 340,000);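 active means fluorescence-ratio B-score plate-corrected deviation score at least 3 library SD below zero, with starting fluorescence score within 5 deviations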;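 further: channel opened by trigger with iodide after compound preincubation; score built on the fluorescence ratio of max minus min over baseline; more negative score means more quench and so TMEM16A activation or potentiation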
Beta cell apopt: inhibitors of cytokine-induced beta cell apoptosis, primary screen, luminescence | AID 435005, 2010 | protection from apoptosis, % (test concentration not listed) | actives 0.8% (n = 300,000) | INS-1E cytokine-induced death, ATP luminescence, 48 h; percent of positive-control rescue, neutral wells zero;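 active means Every replicate reaches about 75%, or at least half do and their mean reaches it too, limit read from the data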;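 further: 0% = cytokine-treated negative control wells and 100% = positive control rescue; higher means more ATP so stronger rescue from cytokine killing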
MC4R antagonist: MC4R antagonists of cAMP signaling, primary screen, cell-based, TR-FRET, antagonist arm of biased-ligand search; MC4R-expressing cells, MTII-stimulated cAMP, LANCE TR-FRET; AID 540295, 2011; inhibition, % at 6.5 µM; Melanocortin receptor 4 (Homo sapiens), P32245; actives 0.48% (n = 360,000);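 active means inhibition above its plate's cutoff, the mean of tested wells on that plate plus 3 SD, cut at about 29% in these data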;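 further: 0% = Melanotan II alone and 100% = Melanotan II plus saturating MCL0020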
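Assay system: U2OS cells stably expressing human melanocortin 4 receptor (MC4R) / Dosing: 6.5 µM / Timing: compound 30 min, challenge 1 h, detection 1 h / Measured by: Eu-cAMP/anti-cAMP TR-FRET, emission 671 nm / Replicates: singlicate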
MC4R ag barr: MC4R agonists recruiting beta-arrestin, primary screen, cell-based, luminescence, agonist arm of biased-ligand search. Melanocortin receptor 4 (Homo sapiens), P32245. U2OS MC4R beta-arrestin complementation; percent of melanotan II response, DMSO zero. activation, % at 8.9 µM. actives 0.98% (n = 360,000). AID 540308, 2011;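 active means activation above a per-plate cutoff, the mean activation of sample wells on that plate plus 3 SD, cut at about 8% in these data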
CSC inhib: cancer stem cell viability inhibitors, primary screen, luminescence | actives 1.1% (n = 300,000) | cancer stem cell-like cells viability | AID 2717, 2010 | inhibition, % at 7.5 µM; in the data active means inhibition above about 75%; tested in HMLE shEcad cells
TMEM16A reconf: TMEM16A chloride channel inhibitors, confirmation, cell-based, re-confirmation. HEK293 TMEM16A/YFP-H148Q, iodide quench fluorescence; ionomycin added to raise cell calcium. shares compounds with TMEM16A inh. actives 39% (n = 2,300). inhibition, % at 10 µM;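 active means mean duplicate percent inhibition, scaled so buffer wells are 0 and the reference blocker 100, over three buffer SD above buffer mean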
TMEM16A Ca cntr: calcium mobilization in TMEM16A/YFP HEK293 cells, confirmation, counter-screen for TMEM16A inhibitor project. shares compounds with TMEM16A inh. Fluo4 calcium mobilization. calcium response (% of ionomycin), % at 10 µM. actives 2% (n = 2,300). AID 652231, 2013;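 active means duplicate-averaged calcium signal over 20% of the ionomycin maximum, relative to buffer baseline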;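 further: each well's signal is peak minus trough fluorescence divided by its pre-addition baseline; 0% = buffer wells and 100% = ionomycin wells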
YFP-HEK293 quench: iodide YFP quench changes in parental YFP-HEK293, counter-screen for TMEM16A inhibitor project, cell-based; shares compounds with TMEM16A inh; ionomycin; YFP ratio F(max-min)/F0 at 10 µM; 2,300 tested, under 10 active; AID 652233, 2013;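 active means yellow fluorescent protein signal ratio exceeding the buffer control mean by over 5 SD of those controls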;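 further: ratio is mean of duplicate wells from kinetic YFP trace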
ClC-1 inh: ClC-1 chloride channel inhibition, selectivity assay for TMEM16A inhibitor project, cell-based, voltage-dependent ClC-1; CHO ClC-1-YFP, iodide influx fluorescence quench; iodide control reads 0, buffer control 100; ratio percent, % at 10 µM; 2,300 tested, under 10 active; shares compounds with TMEM16A inh;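 active means duplicate-mean ratio percent above the mean of iodide-only control wells, which defines zero, plus 5 of their SD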;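 further: higher percent means stronger block of ClC-1 iodide influx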
The depositor's hits bear a star; i = inactive; x = not tested or not shown. In the library only some 3.8% were active in any assay of this set; here they are far more common.

SMILES	TMEM16A inh	TMEM16A act	Beta cell apopt	MC4R antagonist	MC4R ag barr	CSC inhib	TMEM16A reconf	TMEM16A Ca cntr	YFP-HEK293 quench	ClC-1 inh
O=C(COc1ccccc1)NCC(=O)N1CCCC(C(F)(F)F)C1 (centres undefined)	x	i	x	10	-2	x	x	x	x	x
CC(C)c1ccc(NC2CCCN(C(=O)c3n[nH]c4c3CCC4)C2)cc1 (centres undefined)	25*	i	2	8	0	-6	20%*	i	-1.1	-16
CCN(CC)S(=O)(=O)c1cc(C(=O)OCC(=O)c2ccc3c(c2)NC(=O)CO3)ccc1Cl	100*	i	x	4	-2	6	18%*	i	-1	-12
Cc1nc(-c2ccc(S(=O)(=O)Nc3ccc(Br)cc3Cl)s2)cs1	100*	i	x	28	0	x	34%*	i	-1.1	-20
CC(C(=O)N1CCN(c2ccccc2)CC1)N1C(=O)C2CC=CCC2C1=O (centres undefined)	25*	i	-4	12	0	0	i	i	-1	-15
O=C(/C=C/c1ccccc1Cl)NCc1ccco1	25*	i	-8	-2	-2	x	i	i	-0.86	-4
Cc1ccccc1-n1nc2c(c1NC(=O)c1cc3ccccc3oc1=O)CS(=O)(=O)C2	25*	x	-2	x	x	-10	i	i	-1.3	-8
CCN(CC)C(=O)Cn1cnc2sc(C(=O)NCCCN3CCOCC3)c(C)c2c1=O	i	i	x	14	-1	-1	x	x	x	x
O=c1cc(-c2ccco2)oc2c1ccc1ccccc12	i	i	0	2	5	8	x	x	x	x
O=C(Nc1ccccc1)C1=C[C@@H](c2ccccc2)C[C@@H](OCc2ccc(CO)cc2)O1	i	i	5	3	-1	4	x	x	x	x
O=C(Nc1ccc2oc(-c3ccncc3)nc2c1)c1ccc2c(c1)OCO2	i	i	5	0	-1	-6	x	x	x	x
COc1ccc(C(=O)Nc2ccc(C)c(S(=O)(=O)N3CCCCCC3)c2)cc1	100*	i	8	2	1	4	i	i	-1.1	-2
O=C(NCc1cccnc1)c1ccc(COc2ccccc2Cl)cc1	25*	i	103*	-7	-2	8	19%*	i	-1.1	0
COc1cc(CN(C)C)cc(C=O)c1O	i	i	-12	2	2	5	x	x	x	x
C=C1CCN([C@@H](CC(C)C)C(=O)O)S(=O)(=O)c2ccccc21	i	i	-7	6	-2	15	x	x	x	x
O=C(O)COc1ccccc1C(Nc1cccnc1)c1cc(Cl)c2cccnc2c1O (centres undefined)	x	i	x	26	3	x	x	x	x	x

High-throughput results from PubChem.
